# Reference: the M2OR odorant receptor database
# Tests used:
# Conditions in all cases: stereoisomer not certain
# [1] = molecular target: T1, Or5k16 (Mus musculus) (UniProt Q7TS48)
# T1 sequence (whole entry): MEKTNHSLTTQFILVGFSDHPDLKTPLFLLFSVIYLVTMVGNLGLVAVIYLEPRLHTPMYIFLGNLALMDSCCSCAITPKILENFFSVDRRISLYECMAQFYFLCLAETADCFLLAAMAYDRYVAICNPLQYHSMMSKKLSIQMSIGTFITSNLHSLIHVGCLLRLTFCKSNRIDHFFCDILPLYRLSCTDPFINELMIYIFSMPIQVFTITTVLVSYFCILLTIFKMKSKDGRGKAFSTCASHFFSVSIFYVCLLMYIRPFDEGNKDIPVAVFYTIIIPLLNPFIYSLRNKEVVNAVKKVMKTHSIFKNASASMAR
# Method in brief: (§1)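 Transient luciferase assays in mammalian cell lines were common, though methods varied by source. The values come from published papers and their supplementary material, with extra details from the original authors when needed. Responsive refers to a measured signal the original authors judged statistically different from baseline, and non-responsive (inactive) to the remainder.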
# [2] = molecular target: T2, Or2c1 (Mus musculus) (UniProt P23275)
# T2 sequence (whole entry): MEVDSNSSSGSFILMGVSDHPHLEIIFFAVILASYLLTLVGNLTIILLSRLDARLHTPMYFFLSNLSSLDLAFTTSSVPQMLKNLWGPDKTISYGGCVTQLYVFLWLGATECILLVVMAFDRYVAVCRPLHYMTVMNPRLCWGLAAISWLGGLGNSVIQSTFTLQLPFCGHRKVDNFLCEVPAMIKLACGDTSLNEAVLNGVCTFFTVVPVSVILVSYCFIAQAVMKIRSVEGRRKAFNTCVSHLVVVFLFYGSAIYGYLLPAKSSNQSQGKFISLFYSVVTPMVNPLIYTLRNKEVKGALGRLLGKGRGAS
# Method in brief: as §1
# [3] = molecular target: T3, Or5ar1 (Mus musculus) (UniProt Q8VGS3)
# T3 sequence (whole entry): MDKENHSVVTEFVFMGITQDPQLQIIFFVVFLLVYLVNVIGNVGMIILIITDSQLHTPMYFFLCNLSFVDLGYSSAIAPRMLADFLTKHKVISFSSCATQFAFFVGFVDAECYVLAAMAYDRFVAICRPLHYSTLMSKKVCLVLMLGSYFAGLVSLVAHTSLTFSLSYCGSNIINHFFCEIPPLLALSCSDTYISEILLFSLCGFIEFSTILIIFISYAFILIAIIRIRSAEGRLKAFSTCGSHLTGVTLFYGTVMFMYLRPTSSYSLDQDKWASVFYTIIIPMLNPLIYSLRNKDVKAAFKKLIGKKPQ
# Method in brief: as §1
# [4] = molecular target: T4, Or5p57 (Mus musculus) (UniProt Q8VEZ0)
# T4 sequence (whole entry): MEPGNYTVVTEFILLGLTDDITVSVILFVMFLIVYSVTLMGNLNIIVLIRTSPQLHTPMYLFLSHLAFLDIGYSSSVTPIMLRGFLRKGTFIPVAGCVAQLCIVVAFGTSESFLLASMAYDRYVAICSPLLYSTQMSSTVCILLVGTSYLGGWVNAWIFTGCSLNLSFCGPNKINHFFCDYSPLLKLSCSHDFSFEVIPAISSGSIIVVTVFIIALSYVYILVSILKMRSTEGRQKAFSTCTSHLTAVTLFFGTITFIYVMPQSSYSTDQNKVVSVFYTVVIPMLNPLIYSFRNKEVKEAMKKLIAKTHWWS
# Method in brief: as §1
# [5] = molecular target: T5, Or5p80 (Mus musculus) (UniProt Q8VG42)
# T5 sequence (whole entry): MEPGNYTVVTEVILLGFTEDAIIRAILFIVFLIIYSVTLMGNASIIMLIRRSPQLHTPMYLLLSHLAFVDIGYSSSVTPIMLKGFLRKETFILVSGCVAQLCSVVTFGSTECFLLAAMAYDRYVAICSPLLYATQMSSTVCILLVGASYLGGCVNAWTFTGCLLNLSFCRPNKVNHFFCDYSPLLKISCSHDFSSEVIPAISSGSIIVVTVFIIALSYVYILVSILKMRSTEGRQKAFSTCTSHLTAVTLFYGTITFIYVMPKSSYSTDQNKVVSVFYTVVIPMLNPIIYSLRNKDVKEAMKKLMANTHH
# Method in brief: as §1
# [6] = molecular target: T6, Or7a40 (Mus musculus) (UniProt Q9JHB2)
# T6 sequence (whole entry): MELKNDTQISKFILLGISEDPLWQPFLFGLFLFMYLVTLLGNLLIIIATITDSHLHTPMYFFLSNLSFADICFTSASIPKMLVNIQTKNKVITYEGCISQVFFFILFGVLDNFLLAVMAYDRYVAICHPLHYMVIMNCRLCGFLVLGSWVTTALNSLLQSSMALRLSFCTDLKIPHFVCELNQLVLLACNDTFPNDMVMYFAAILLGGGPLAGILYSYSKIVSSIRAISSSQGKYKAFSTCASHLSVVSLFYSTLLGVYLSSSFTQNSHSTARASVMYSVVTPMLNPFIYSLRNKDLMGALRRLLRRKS
# Method in brief: as §1
# [7] = molecular target: T7, Or1m1 (Mus musculus) (UniProt Q8VFM9)
# T7 sequence (whole entry): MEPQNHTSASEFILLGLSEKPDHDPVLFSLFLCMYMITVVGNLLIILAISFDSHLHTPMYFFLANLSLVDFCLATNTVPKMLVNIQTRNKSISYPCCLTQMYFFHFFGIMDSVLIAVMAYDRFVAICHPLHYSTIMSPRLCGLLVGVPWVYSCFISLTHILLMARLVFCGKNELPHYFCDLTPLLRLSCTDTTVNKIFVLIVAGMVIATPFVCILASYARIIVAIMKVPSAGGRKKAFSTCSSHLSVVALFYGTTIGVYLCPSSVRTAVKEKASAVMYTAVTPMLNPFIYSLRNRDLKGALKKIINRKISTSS
# Method in brief: as §1
# [8] = molecular target: T8, Or5an6 (Mus musculus) (UniProt Q8VFV4)
# T8 sequence (whole entry): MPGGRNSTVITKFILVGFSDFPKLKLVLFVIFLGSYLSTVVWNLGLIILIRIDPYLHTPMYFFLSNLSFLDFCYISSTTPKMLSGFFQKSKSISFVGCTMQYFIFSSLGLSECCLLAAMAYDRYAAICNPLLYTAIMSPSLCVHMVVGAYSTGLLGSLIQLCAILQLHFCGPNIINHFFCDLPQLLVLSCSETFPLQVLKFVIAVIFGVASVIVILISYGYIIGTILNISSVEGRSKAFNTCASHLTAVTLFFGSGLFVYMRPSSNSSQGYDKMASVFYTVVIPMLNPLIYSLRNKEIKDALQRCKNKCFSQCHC
# Method in brief: as §1
# 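Further: active if original authors judged signal statistically different from baseline.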
smiles,measurement,setting,value
CC(=O)c1nccnc1C,odorant receptor agonist call,[1],inactive
CCCCCCC(=O)[O-].[H+],odorant receptor agonist call,[2],inactive
same,odorant receptor agonist call,[3],inactive
same,odorant receptor agonist call,[4],inactive
same,odorant receptor agonist call,[5],inactive
same,odorant receptor agonist call,[6],inactive
COc1nccnc1C(C)C,odorant receptor agonist call,[7],inactive
same,odorant receptor agonist call,[3],inactive
same,odorant receptor agonist call,[1],inactive
O=C1CCCC=CCCCCCCCCCC1,odorant receptor agonist call,[8],active
Cc1cnccn1,odorant receptor agonist call,[1],inactive
CCc1ncc(C)nc1CC,odorant receptor agonist call,[7],inactive
same,odorant receptor agonist call,[3],inactive
same,odorant receptor agonist call,[1],inactive
O=C1C=CCCCCCCCCCCCCO1,odorant receptor agonist call,[8],active
Cc1cnc(C)cn1,odorant receptor agonist call,[1],inactive
CC(=O)c1cnccn1,odorant receptor agonist call,[1],inactive
O=C1CCCCCCC=CCCCCCCC1,odorant receptor agonist call,[8],active
O=C1CCCCCCCCCCCCCC1,odorant receptor agonist call,[8],active
O=C(O)CCCCCBr,odorant receptor agonist call,[7],inactive
same,odorant receptor agonist call,[3],inactive
same,odorant receptor agonist call,[4],inactive
CCCCOC(=O)C(C)OC(=O)CCC (stereo not drawn),odorant receptor agonist call,[2],inactive
same,odorant receptor agonist call,[3],inactive
same,odorant receptor agonist call,[5],inactive
same,odorant receptor agonist call,[6],inactive
O=C1CCCCCCCCCC1,odorant receptor agonist call,[8],inactive
CC1CC=CCCCCCCCCC(=O)C1 (stereo not drawn),odorant receptor agonist call,[8],active
CC1C(C)(C)C2=C(C(=O)CCC2)C1(C)C (stereo not drawn),odorant receptor agonist call,[8],inactive
CCc1nccnc1C(C)=O,odorant receptor agonist call,[1],inactive
CCc1nccnc1OC,odorant receptor agonist call,[1],inactive
CC1CCc2nccnc21 (stereo not drawn),odorant receptor agonist call,[1],inactive
Cc1nccnc1C,odorant receptor agonist call,[1],inactive
CCCCCO,odorant receptor agonist call,[2],inactive
same,odorant receptor agonist call,[3],inactive
same,odorant receptor agonist call,[4],inactive
same,odorant receptor agonist call,[5],inactive
same,odorant receptor agonist call,[6],inactive
O=C1CCCCCCCCC1,odorant receptor agonist call,[8],active
CCC(=O)OCC(C)(C)OC(C)C1CCCC(C)(C)C1 (stereo not drawn),odorant receptor agonist call,[8],active
CCCCCCCC(=O)CCCCCCC,odorant receptor agonist call,[8],active
CCC(C)c1nccnc1OC (stereo not drawn),odorant receptor agonist call,[7],inactive
same,odorant receptor agonist call,[3],inactive
same,odorant receptor agonist call,[1],inactive
COc1cnccn1,odorant receptor agonist call,[7],inactive
same,odorant receptor agonist call,[3],inactive
same,odorant receptor agonist call,[1],inactive
COC1=C(C)OC(C)C1=O (stereo not drawn),odorant receptor agonist call,[1],inactive
